Laboratory results reported in ChEMBL document CHEMBL4014344, “Discovery of the Soluble Guanylate Cyclase Stimulator Vericiguat (BAY 1021189) for the Treatment of Chronic Heart Failure” (J Med Chem, 2017).
Calls of active or inactive are those of the source. The calls are words filed in the database; no cut-off is given here.

Experiments:
[1] = Volume of distribution at steady state in iv dosed Beagle dog after 24 hrs by LC-MS analysis; assay type: ADME, organism-based, Canis lupus familiaris; conditions: in vivo, read-out: Vdss
In short: (§1)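 Male Wistar rats and female beagle dogs. iv in plasma/DMSO (rat) or H2O/PEG 400/EtOH (dog). Oral gavage in H2O/PEG 400/EtOH for both. Rats jugular-catheterised ≥1 d before dosing. Usually >10 blood samples, at least two after 24 h. Plasma quantified by LC-MS with internal standard. CL, t1/2, Vss and F calculated from plasma curves. Blood clearance via blood/plasma ratio (20 min blood incubation).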

[2] = Terminal half life in iv dosed Wistar rat blood after 24 hrs by LC-MS analysis; assay type: ADME, organism-based; conditions: whole blood, read-out: beta t1/2 (converted); in short: as §1
[3] = Terminal half life in iv dosed Beagle dog blood after 24 hrs by LC-MS analysis; assay type: ADME, organism-based, Canis lupus familiaris; conditions: whole blood, read-out: beta t1/2 (converted); in short: as §1
[4] = biological target: T1, Cytochrome P450 2A6 (Homo sapiens, UniProt P11509); assay: Inhibition of human liver microsomes CYP2A6 using coumarin as substrate; assay type: ADME
T1 sequence (P11509 whole entry): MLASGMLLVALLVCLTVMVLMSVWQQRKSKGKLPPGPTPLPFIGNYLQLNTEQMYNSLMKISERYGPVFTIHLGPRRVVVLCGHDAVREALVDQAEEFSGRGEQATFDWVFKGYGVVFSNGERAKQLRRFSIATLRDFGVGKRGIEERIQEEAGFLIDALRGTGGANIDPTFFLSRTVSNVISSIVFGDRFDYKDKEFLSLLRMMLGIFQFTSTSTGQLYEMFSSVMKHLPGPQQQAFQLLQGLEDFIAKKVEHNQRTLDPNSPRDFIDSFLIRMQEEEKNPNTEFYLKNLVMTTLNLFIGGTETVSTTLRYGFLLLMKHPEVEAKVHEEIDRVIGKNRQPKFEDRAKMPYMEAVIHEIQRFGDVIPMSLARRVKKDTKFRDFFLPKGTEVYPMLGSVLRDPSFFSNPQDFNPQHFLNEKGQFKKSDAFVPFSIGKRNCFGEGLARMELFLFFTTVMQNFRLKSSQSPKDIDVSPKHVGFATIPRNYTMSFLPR

[5] = biological target: Cytochrome P450 3A4 (Homo sapiens, UniProt P08684); assay: Inhibition of human liver microsomes CYP3A4 using midazolam as substrate preincubated with compound followed by substrate addition; assay type: ADME
Chain of Cytochrome P450 3A4 (P08684 whole entry): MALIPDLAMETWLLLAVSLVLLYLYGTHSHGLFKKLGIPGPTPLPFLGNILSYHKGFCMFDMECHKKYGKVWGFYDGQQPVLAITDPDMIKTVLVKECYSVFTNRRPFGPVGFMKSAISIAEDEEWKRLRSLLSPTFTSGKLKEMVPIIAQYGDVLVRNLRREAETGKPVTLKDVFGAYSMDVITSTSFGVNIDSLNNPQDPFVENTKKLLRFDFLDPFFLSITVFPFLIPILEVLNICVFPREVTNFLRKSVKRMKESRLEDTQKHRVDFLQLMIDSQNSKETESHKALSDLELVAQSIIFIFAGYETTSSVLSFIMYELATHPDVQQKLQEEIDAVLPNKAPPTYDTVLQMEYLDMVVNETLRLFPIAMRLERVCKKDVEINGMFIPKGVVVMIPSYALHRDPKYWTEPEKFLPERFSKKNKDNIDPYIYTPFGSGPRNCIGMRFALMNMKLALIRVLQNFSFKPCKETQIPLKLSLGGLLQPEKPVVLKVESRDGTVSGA

[6] = Drug metabolism in human hepatocytes assessed as CYP-mediated (2S,3S,4S,5R,6R)-6-(6-amino-2-(5-fluoro-1-(2-fluorobenzyl)-1H-pyrazolo[3,4-b]pyridin-3-yl)-5-(methoxycarbonylamino)pyrimidin-4-ylamino)-3,4,5-trihydroxytetrahydro-2H-pyran-2-carboxylic acid metabolite formation; assay type: ADME, cell-based
[7] = Drug metabolism in human hepatocytes assessed as CYP-mediated methyl 4,6-diamino-2-(5-fluoro-1H-pyrazolo[3,4-b]pyridin-3-yl)pyrimidin-5-ylcarbamate metabolite formation; assay type: ADME, cell-based
[8] = Stimulation of rat sGC expressed in CHO cells using GTP as substrate assessed as increase in cGMP formation treated for 6 mins by luminescence assay; assay type: cell-based
In short: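 CHO reporter cells overexpressing sGC, cultured 1 or 2 d, then loaded 3 h with coelenterazine in calcium-free Tyrode. Compound serial dilutions applied 6 min. Calcium added (final 3 mM) and luminescence read for 40 s by CCD camera. SNAP co-applied at 30 or 100 nM where stated. ODQ condition: 10 μM ODQ pretreatment for 3 h.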

[9] = tested on: Saphenous artery; assay: Vasorelaxant activity in normal Chinchilla rabbit saphenous artery ring administered at the beginning of the last resting period of 28 mins; assay type: functional; conditions: Oryctolagus cuniculus
[10] = tested on: Saphenous artery; assay: Vasorelaxant activity in nirate-tolerant Chinchilla rabbit saphenous artery ring administered at the beginning of the last resting period of 28 mins in presence of sorbide dinitrate; assay type: functional; conditions: Oryctolagus cuniculus
[11] = tested on: Heart; assay: Cardiotoxicity in Wistar rat assessed as effect on left ventricular diastolic pressure administered for 20 mins; assay type: toxicity, tissue-based
In short: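 Male Wistar rats (200−250 g) anesthetized with Narcoren 100 mg/kg ip. Excised heart Langendorff-perfused at constant flow 10 mL/min with Krebs−Henseleit buffer gassed with 95% O2/5% CO2. Values expressed as relative change from baseline before compound application.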

[12] = tested on: Rattus norvegicus; assay: Antihypertensive activity in L-NAME-treated renin transgenic rat co-expressing RenTG(mRRen2)27 assessed as reduction in Kim-1 expression at 3 to 10 mg/kg administered qd via oral gavage up to 21 days; assay type: functional, organism-based
In short: (§2)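 Male RenTG(mRRen2)27 rats, 8 weeks old, given L-NAME in drinking water (50 mg/L) throughout. Randomised to placebo (2 mL/kg qd, n = 20) or 3 and 10 mg/kg/day po by gavage qd (n = 15 per group). Tail-cuff blood pressure on day 0, 7, 14 and 21. Plasma taken at day 22 end. Unpaired t test, mean ± SEM.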

[13] = tested on: Rattus norvegicus; assay: Antihypertensive activity in L-NAME-treated renin transgenic rat co-expressing RenTG(mRRen2)27 assessed as reduction in proteinuria administered qd via oral gavage up to 21 days; assay type: functional; in short: as §2
[14] = tested on: Rattus norvegicus; assay: Effect on mortality in L-NAME-treated renin transgenic rat co-expressing RenTG(mRRen2)27 assessed as survival rate at 3 mg/kg administered qd via oral gavage up to 21 days (reference value: 25%); assay type: functional; conditions: 504 h

In the case of `COC(=O)Nc1c(N)nc(-c2nn(Cc3ccccc3F)c3ncc(F)cc23)nc1N` [VERICIGUAT], the Vd [1] is reported as 1.4 L/kg, the half-life [2] is reported as 3.4 h and the half-life [3] is reported as 6.2 h. The IC50 [4] was greater than 50000 nM, the IC50 [5] was greater than 50000 nM and the Drug metabolism [6] was “Metabolite_Detected”. The Drug metabolism [7] was “Metabolite_Detected”, the EC50 [8] was 1000 nM and the IC50 [9] was 5.6 nM. The IC50 [10] was 5.8 nM, the Activity [11] was “Non-Toxic” and the Activity [12] was “Active”. The Activity [13] was “Dose-dependent effect” and the survival at 3 mg/kg [14] was 70%.
